A selection: hits, their analogues and other compounds. The true share with any hit is near 1.1%.
KLK5 inh – kallikrein 5 (human) inhibition; recombinant hK5, fluorogenic AMC substrate cleavage; inhibition, % at 5 µM; hit rate 0.59% among 210,000; AID 873;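 active = inhibition of 40% or more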
FXIa inh 1536 – inhibitors of human coagulation factor XIa | purified FXIa, Boc-Glu-Ala-Arg-AMC fluorogenic substrate | hit rate 0.14% among 220,000 | inhibition, % at 5 µM;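 active = inhibition of at least 40%; inactive = inhibition below 40%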;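 note: fluorescence of freed AMC excited at 355 nm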
FXIIa inh – inhibitors of human coagulation factor XIIa; P00748; purified FXIIa, Boc-QGR-AMC fluorogenic substrate, 2 h; inhibition, % at 5 µM; hit rate 0.3% among 220,000; in the data active = inhibition above about 40%
Biofilm kill mix – mixture kills Candida albicans biofilm cells; C. albicans biofilm persisters + clotrimazole, fluorescence viability; primary screen in compound mixtures of four per well; inhibition, % at 7.6 µM; hit rate 0.02% among 120,000;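 active = inhibition above 30.3% in the primary screen of four-compound pools, then above 30% when the compound was retested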;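 note: compounds exposed to preformed 24 h biofilms for 48 h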
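Test system: C. albicans CAF4-2 wild-type biofilms; buffer or medium: RPMI/MOPS medium, pH 7.0; schedule: 24 h biofilm formation, then 48 h compound exposure, 37 °C; detection: Alamar Blue fluorescence; measure: percent inhibition of biofilm viability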
Furin inhibitor – inhibitors of human furin; P09958; purified furin, fluorogenic substrate cleavage; inhibition, % at 20 µM or 30 µM; hit rate 0.061% among 220,000; AID 463115; in the data active = inhibition above about 25%
Target sequence (P09958 108-714 limits assumed): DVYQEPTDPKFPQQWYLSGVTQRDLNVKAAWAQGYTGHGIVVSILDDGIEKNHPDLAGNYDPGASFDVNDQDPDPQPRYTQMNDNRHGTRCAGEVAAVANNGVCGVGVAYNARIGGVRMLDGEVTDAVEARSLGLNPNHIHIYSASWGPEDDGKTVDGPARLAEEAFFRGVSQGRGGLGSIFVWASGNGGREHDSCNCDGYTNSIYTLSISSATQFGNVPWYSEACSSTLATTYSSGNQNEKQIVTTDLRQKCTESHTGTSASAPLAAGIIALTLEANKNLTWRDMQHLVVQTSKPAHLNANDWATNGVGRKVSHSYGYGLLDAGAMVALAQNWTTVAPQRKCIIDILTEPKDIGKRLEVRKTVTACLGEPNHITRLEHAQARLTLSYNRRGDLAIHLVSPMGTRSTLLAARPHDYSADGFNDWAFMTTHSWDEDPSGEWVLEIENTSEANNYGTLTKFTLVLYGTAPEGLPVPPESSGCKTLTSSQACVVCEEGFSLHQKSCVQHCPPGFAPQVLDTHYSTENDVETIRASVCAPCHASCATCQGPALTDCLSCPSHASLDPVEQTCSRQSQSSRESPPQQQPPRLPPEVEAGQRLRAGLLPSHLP
thrombin 1536 – inhibitors of human thrombin; P00734; alpha-thrombin, Boc-VPR-AMC fluorogenic substrate cleavage; inhibition, % at 5 µM; hit rate 0.26% among 220,000; AID 1046;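 active = inhibition at or above 40%; inactive = inhibition below 40%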
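Assay system: human alpha-thrombin enzyme. Reagent: Boc-VPR-AMC substrate, 15 µM final. Compound dosing: one concentration per compound, 5 µM, with 0.2% DMSO. Incubation: room-temperature reaction. Technique: AMC fluorescence, 355/460 nm. Measure: % inhibition relative to enzyme controls and enzyme-free blanks.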
Large screens that a line does not name were inactive.

COc1ccc(Cc2c(O)[nH]c(=O)[nH]c2=O)c(OC)c1	none
CC(=O)N1CN2CN(C(C)=O)CC(C(=O)c3ccc([N+](=O)[O-])cc3)(C2)C1	none
CCOc1ccc(-n2c(O)c(N=Nc3c(C)n(C)n(-c4ccccc4)c3=O)c(=O)[nH]c2=O)cc1	Furin inhibitor 25
CC(=O)N1CN2CN(C(C)=O)CC(C(=O)c3ccccc3)(C2)C1	KLK5 inh 48 (no result: Biofilm kill mix)
O=C1/C(=C\c2cc3c(cc2Br)OCO3)N2CCC1CC2	none
